The source of these data is ChEMBL document CHEMBL2385051, “Facile synthesis of new imidazo[1,2-a]pyridines carrying 1,2,3-triazoles via click chemistry and their antiepileptic studies” (Bioorg Med Chem Lett, 2013).

Activity calls are given as the source filed them. The calls are words filed in the database; no cut-off is given here.

Data set [1] relates to Mus musculus. The data set is described as follows: Anticonvulsant activity in NMRI mouse assessed as protection against maximal electroshock-induced seizures at 20 to 100 mg/kg, ip after 4 hrs. Type of data set: functional, organism-based. The procedure, abridged: (§1)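 Mice received 20, 40 and 100 mg/kg test doses. Seizures were induced by electrical shock (MES) or PTZ injection (scPTZ) at 0.5 and 4 h after dosing. The value recorded is the minimal dose protecting more than 50% of mice against seizure.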
In general terms: Protection in the maximal electroshock model is a classic sign of anticonvulsant action.

Data set [2] concerns Mus musculus. The data set is described as follows: Neurotoxicity in NMRI mouse assessed as minimal motor impairment at 20 to 100 mg/kg, ip after 4 hrs by rotarod test. Format: toxicity, organism-based. Set-up: dose 20-100 mg/kg, route intraperitoneal. To be noted: in vivo. The procedure, abridged: (§2)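 Rotarod motor-impairment test in mice given 20, 40 and 100 mg/kg doses, read 0.5 and 4 h after administration. The value recorded is the minimal dose producing toxicity in more than 50% of mice.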
In general terms: In the rotarod test animals must keep their balance on a rotating rod.

The subject of data set [3] is Mus musculus. The experiment in a line: Neurotoxicity in NMRI mouse assessed as minimal motor impairment at 20 to 100 mg/kg, ip after 0.5 hrs by rotarod test. Type of data set: toxicity, organism-based. Set-up: dose 20-100 mg/kg, route intraperitoneal. To be noted: in vivo. The procedure, abridged:
as §2

Data set [4] relates to Mus musculus. The experiment in a line: Anticonvulsant activity in ip dosed NMRI mouse assessed as dose required to cause protection against subcutaneous pentylene tetrazole-induced seizure after 4 hrs. Type of data set: functional. To be noted: read-out: MED. The procedure, abridged: as §1
In data set [5] the test system is Mus musculus. The data set is described as follows: Anticonvulsant activity in NMRI mouse assessed as protection against maximal electroshock-induced seizures at 20 to 100 mg/kg, ip after 0.5 hrs. Format: functional, organism-based. The procedure, abridged: as §1
Data set [6] concerns Mus musculus. The data set is described as follows: Anticonvulsant activity in ip dosed NMRI mouse assessed as dose required to cause protection against subcutaneous pentylene tetrazole-induced seizure after 0.5 hrs. Format: functional. To be noted: read-out: MED. The procedure, abridged:
as §1

Data set [7] relates to Mus musculus. The experiment in a line: Anticonvulsant activity in NMRI mouse assessed as protection against subcutaneous pentylene tetrazole-induced seizure at 20 to 100 mg/kg, ip after 0.5 hrs. Type of data set: functional, organism-based. The procedure, abridged:
as §1

The subject of data set [8] is Mus musculus. The experiment in a line: Anticonvulsant activity in NMRI mouse assessed as protection against subcutaneous pentylene tetrazole-induced seizure at 20 to 100 mg/kg, ip after 4 hrs. Type of data set: functional, organism-based. The procedure, abridged: as §1
The subject of data set [9] is Mus musculus. The experiment in a line: Anticonvulsant activity in ip dosed NMRI mouse assessed as dose required to cause protection against maximal electroshock-induced seizures after 4 hrs. Format: functional. To be noted: read-out: MED. The procedure, abridged:
as §1

In the case of `Cc1ccc(-c2nc3ccc(Br)cn3c2/C=N/OCc2cn(Cc3ccc(C#N)cc3)nn2)cc1`, the result with Mus musculus [1] and with Mus musculus [5] was inactive. Besides, the Activity entry in the data set with Mus musculus [2] and with Mus musculus [3] was “Non-toxic” throughout. The minimal effective dose with Mus musculus [4] and with Mus musculus [6] was 40 mg/kg throughout.
For the compound `Cc1ccc(Cn2cc(CO/N=C/c3c(-c4ccc(F)cc4)nc4ccc(Br)cn34)nn2)cc1`, the result with Mus musculus [1], with Mus musculus [7] and with Mus musculus [5] was inactive. In addition, the Activity entry with Mus musculus [2] and in the data set with Mus musculus [3] was “Non-toxic” throughout. Further, in the data set with Mus musculus [4], the minimal effective dose was 100 mg/kg.
For `O/N=C/c1c(-c2ccccc2)nc2ccc(Br)cn12`, the result in the data set on Mus musculus [1], in the data set on Mus musculus [8], in the data set with Mus musculus [7] and in the data set with Mus musculus [5] was inactive. In addition, the Activity entry in the data set on Mus musculus [2] and in the data set on Mus musculus [3] was “Non-toxic” throughout.
As for `C#CCO/N=C/c1c(-c2ccc(F)cc2)nc2c(C)cccn12`, the outcome in the data set on Mus musculus [1], in the data set on Mus musculus [7] and in the data set on Mus musculus [5] was inactive. Moreover, the Activity result with Mus musculus [2] and with Mus musculus [3] was “Non-toxic” in each case. In the data set on Mus musculus [4], the minimal effective dose stood at 100 mg/kg.
In the case of `COc1ccc(Cn2cc(CO/N=C/c3c(-c4ccc(F)cc4)nc4c(C)cccn34)nn2)cc1`, the result in the data set on Mus musculus [1] and in the data set on Mus musculus [5] was inactive. The Activity entry in the data set with Mus musculus [2] and with Mus musculus [3] was “Non-toxic” throughout. The minimal effective dose with Mus musculus [4] and in the data set with Mus musculus [6] was 40 mg/kg throughout.
For `N#Cc1ccc(Cn2cc(CO/N=C/c3c(-c4ccccc4)nc4ccc(Br)cn34)nn2)cc1`, the Activity result with Mus musculus [2] and with Mus musculus [3] was “Non-toxic” in each case. Further, the minimal effective dose in the data set on Mus musculus [9] came out at 100 mg/kg; with Mus musculus [4], 20 mg/kg; with Mus musculus [6] it was 20 mg/kg. In the data set with Mus musculus [5], the result was inactive.
As for `COc1ccc(Cn2cc(CO/N=C/c3c(-c4ccccc4)nc4c(C)cccn34)nn2)cc1`, the Activity entry with Mus musculus [2] and in the data set with Mus musculus [3] was “Non-toxic” in each case. Moreover, the results for the minimal effective dose with Mus musculus [9], in the data set on Mus musculus [4] and with Mus musculus [6] were 40 mg/kg, 100 mg/kg and 40 mg/kg, respectively. Besides, the outcome in the data set on Mus musculus [5] was inactive.
Take `Cc1ccc(-c2nc3c(C)cccn3c2/C=N/O)cc1`: the Activity entry in the data set on Mus musculus [2] and with Mus musculus [3] was “Non-toxic” in each case. In addition, the minimal effective dose in the data set with Mus musculus [9] stood at 40 mg/kg; in the data set on Mus musculus [4] it was 40 mg/kg; in the data set on Mus musculus [6] it was 20 mg/kg. Moreover, in the data set on Mus musculus [5], the result was inactive.
In the case of `COc1ccc(Cn2cc(CO/N=C/c3c(-c4ccc(C)cc4)nc4ccc(Br)cn34)nn2)cc1`, the result with Mus musculus [1], in the data set on Mus musculus [7] and in the data set with Mus musculus [5] was inactive. The Activity result with Mus musculus [2] and in the data set with Mus musculus [3] was “Non-toxic” in each case. Besides, the minimal effective dose in the data set on Mus musculus [4] is 40 mg/kg.
`C#CCO/N=C/c1c(-c2ccccc2)nc2c(C)cccn12`: the outcome in the data set on Mus musculus [1], in the data set with Mus musculus [7] and in the data set on Mus musculus [5] was inactive. Moreover, the Activity result in the data set on Mus musculus [2] and with Mus musculus [3] was “Non-toxic” throughout. Besides, the minimal effective dose in the data set on Mus musculus [4] came to 100 mg/kg.
For the compound `Cc1ccc(Cn2cc(CO/N=C/c3c(-c4ccccc4)nc4ccc(Br)cn34)nn2)cc1`, the outcome in the data set on Mus musculus [1], with Mus musculus [8], in the data set on Mus musculus [7] and in the data set with Mus musculus [5] was inactive. Besides, the Activity result with Mus musculus [2] and in the data set on Mus musculus [3] was “Non-toxic” each time.
`O=[N+]([O-])c1ccc(Cn2cc(CO/N=C/c3c(-c4ccccc4)nc4ccc(Br)cn34)nn2)cc1`: the Activity result in the data set on Mus musculus [2] and in the data set with Mus musculus [3] was “Non-toxic” throughout. The values for the minimal effective dose in the data set with Mus musculus [9], in the data set on Mus musculus [4] and with Mus musculus [6] were 40 mg/kg, 40 mg/kg and 20 mg/kg, respectively. Further, the outcome in the data set with Mus musculus [5] was inactive.
Take `O/N=C/c1c(-c2ccc(F)cc2)nc2ccc(Br)cn12`: the outcome in the data set with Mus musculus [1] and in the data set with Mus musculus [5] was inactive. Besides, the Activity result with Mus musculus [2] and in the data set with Mus musculus [3] was “Non-toxic” each time. For the same compound, the minimal effective dose with Mus musculus [4] and in the data set with Mus musculus [6] was 40 mg/kg each time.
On to `Cc1ccc(-c2nc3ccc(Br)cn3c2/C=N/O)cc1`, for which the Activity result in the data set with Mus musculus [2] and in the data set on Mus musculus [3] was “Non-toxic” in each case. The minimal effective dose in the data set on Mus musculus [9] amounted to 100 mg/kg; in the data set on Mus musculus [4], 20 mg/kg; in the data set on Mus musculus [6], 20 mg/kg. Further, in the data set with Mus musculus [5], the result was inactive.
With `Cc1cccn2c(/C=N/O)c(-c3ccc(F)cc3)nc12`, the outcome with Mus musculus [1], in the data set with Mus musculus [7] and in the data set with Mus musculus [5] was inactive. Further, the Activity result in the data set on Mus musculus [2] and with Mus musculus [3] was “Non-toxic” each time. Moreover, the minimal effective dose with Mus musculus [4] turned out to be 40 mg/kg.
Regarding `COc1ccc(Cn2cc(CO/N=C/c3c(-c4ccc(C)cc4)nc4c(C)cccn34)nn2)cc1`, the Activity entry with Mus musculus [2] and with Mus musculus [3] was “Non-toxic” each time. Further, the results for the minimal effective dose in the data set on Mus musculus [9], in the data set on Mus musculus [4] and in the data set on Mus musculus [6] were 100 mg/kg, 100 mg/kg and 40 mg/kg, respectively. Further, the result in the data set on Mus musculus [5] was inactive.
`Cc1cccn2c(/C=N/OCc3cn(Cc4ccc(C#N)cc4)nn3)c(-c3ccccc3)nc12`: the result in the data set with Mus musculus [1], in the data set on Mus musculus [7] and in the data set with Mus musculus [5] was inactive. The Activity entry with Mus musculus [2] and with Mus musculus [3] was “Non-toxic” throughout. For the same compound, the minimal effective dose in the data set on Mus musculus [4] came out at 40 mg/kg.
As to `Cc1ccc(Cn2cc(CO/N=C/c3c(-c4ccc(C)cc4)nc4ccc(Br)cn34)nn2)cc1`, the outcome in the data set on Mus musculus [1] and in the data set on Mus musculus [5] was inactive. The Activity entry in the data set with Mus musculus [2] and in the data set on Mus musculus [3] was “Non-toxic” throughout. Moreover, the minimal effective dose in the data set on Mus musculus [4] came out at 100 mg/kg; in the data set with Mus musculus [6], 40 mg/kg.
As to `C#CCO/N=C/c1c(-c2ccccc2)nc2ccc(Br)cn12`, the outcome in the data set with Mus musculus [1], in the data set on Mus musculus [8], with Mus musculus [7] and in the data set with Mus musculus [5] was inactive. Besides, the Activity result with Mus musculus [2] and in the data set on Mus musculus [3] was “Non-toxic” in each case.
In the case of `CN1C(=O)CN=C(c2ccccc2)c2cc(Cl)ccc21` [DIAZEPAM], the Activity entry with Mus musculus [2] and with Mus musculus [3] was “Non-toxic” in each case. For the same compound, the minimal effective dose with Mus musculus [4] and in the data set with Mus musculus [6] was 20 mg/kg each time.
For the compound `COc1ccc(Cn2cc(CO/N=C/c3c(-c4ccccc4)nc4ccc(Br)cn34)nn2)cc1`, the result in the data set on Mus musculus [1], in the data set with Mus musculus [7] and with Mus musculus [5] was inactive. In addition, the Activity entry in the data set with Mus musculus [2] and in the data set with Mus musculus [3] was “Non-toxic” each time. Further, the minimal effective dose in the data set on Mus musculus [4] stood at 40 mg/kg.
As to `Cc1ccc(Cn2cc(CO/N=C/c3c(-c4ccc(C)cc4)nc4c(C)cccn34)nn2)cc1`, the outcome in the data set with Mus musculus [1], with Mus musculus [8], in the data set on Mus musculus [7] and in the data set with Mus musculus [5] was inactive. For the same compound, the Activity entry with Mus musculus [2] and in the data set on Mus musculus [3] was “Non-toxic” in each case.
For `Cc1cccn2c(/C=N/OCc3cn(Cc4ccc([N+](=O)[O-])cc4)nn3)c(-c3ccccc3)nc12`, the outcome in the data set on Mus musculus [1], with Mus musculus [8], in the data set on Mus musculus [7] and in the data set on Mus musculus [5] was inactive. Also, the Activity entry with Mus musculus [2] and with Mus musculus [3] was “Non-toxic” each time.
Turning to `C#CCO/N=C/c1c(-c2ccc(C)cc2)nc2ccc(Br)cn12`, the Activity entry in the data set with Mus musculus [2] and with Mus musculus [3] was “Non-toxic” in each case. Moreover, the minimal effective dose was found to be 20 mg/kg with Mus musculus [9], 40 mg/kg in the data set with Mus musculus [4] and 20 mg/kg with Mus musculus [6]. Also, the result in the data set with Mus musculus [5] was inactive.
For the compound `Cc1cccn2c(/C=N/O)c(-c3ccccc3)nc12`, the outcome in the data set on Mus musculus [1], in the data set with Mus musculus [8], in the data set with Mus musculus [7] and in the data set with Mus musculus [5] was inactive. Also, the Activity result in the data set on Mus musculus [2] and with Mus musculus [3] was “Non-toxic” in each case.
On to `Cc1ccc(Cn2cc(CO/N=C/c3c(-c4ccc(F)cc4)nc4c(C)cccn34)nn2)cc1`, for which the outcome with Mus musculus [1], in the data set with Mus musculus [7] and with Mus musculus [5] was inactive. Besides, the Activity result with Mus musculus [2] and in the data set on Mus musculus [3] was “Non-toxic” each time. Further, the minimal effective dose in the data set on Mus musculus [4] was determined as 40 mg/kg.
